# Measured values of several laboratories.
# Protocols differ between the studies behind these lines.
# Target: Casein kinase I isoform gamma-3 (CSNK1G3, Homo sapiens, UniProt Q9Y6M4)
SMILES,effect on,action,technique,tested at,quantity,result
Cn1c2c(c3ccc(Cl)c(Cl)c31)C(C#N)C(C)(C)NC2=O (centres unmarked),thermal stability,,DSF,10 µM,ΔTm,0.5 °C
CO[C@@H](C)c1c(Nc2ccc([C@@H](N(C)C(=O)C3CCS(=O)(=O)CC3)C(F)(F)F)cc2)cnc2cc(Cl)nn12,cell-free assay,,competition with immobilised ligand,1 µM,remaining binding,71%
Cc1ccc(NC(=O)c2ccc(C)c(C(F)(F)F)c2)cc1C#Cc1nn(C2CCC(O)CC2)c2ncnc(N)c12 (centres unmarked),cell-free assay,,,10 µM,remaining signal,103%
COc1cc(Nc2c(C#N)cnc3cc(OCCCN4CCN(C)CC4)c(OC)cc23)c(Cl)cc1Cl,cell-free assay,,,0.5 µM,remaining signal,98.3%
CNC(=O)c1cc(Oc2ccc(NC(=O)Nc3ccc(Cl)c(C(F)(F)F)c3)cc2)ccn1,enzyme activity,inhibitor,,10 µM,inhibition,2%
CS(=O)(=O)CCNCc1ccc(-c2ccc3ncnc(Nc4ccc(OCc5cccc(F)c5)c(Cl)c4)c3c2)o1,cell-free assay,,,0.5 µM,remaining signal,104%
Cc1sc(C(=O)NC2COC2)cc1-n1cc(NC(=O)Nc2c(F)cccc2Cl)cn1,enzyme activity,inhibitor,,10 µM,remaining activity,91.3%
CC(C)CC(=O)N1CCc2nc(-c3ccc(Br)cc3)nc(N(C)Cc3ccccc3)c2C1,cell-free assay,,competition with immobilised ligand,0.1 µM,remaining binding,100%
COc1cc2c(Nc3ccc(Br)cc3F)ncnc2cc1OCC1CCN(C)CC1,cell-free assay,,,0.5 µM,remaining signal,98.1%
CN(c1nccc(-c2cnn3ncccc23)n1)C1CC1,binding,,,1 µM,remaining binding,100%
N#CCCc1ccc2c(c1)-c1[nH]c3ccc([N+](=O)[O-])cc3c1CC(=O)N2,cell-free assay,,,0.5 µM,remaining signal,89.7%
Cn1c2c(c3ccc(Cl)c(Cl)c31)C(C#N)C1(CCOCC1)NC2=O (centres unmarked),thermal stability,,DSF,10 µM,ΔTm,0.2 °C
CC(C)(C)c1nc2c(s1)c1nc(N)ncc1c1ccc(NS(=O)(=O)c3c(F)cccc3F)c(F)c12,enzyme activity,inhibitor,radiometric,1 µM,remaining activity,86%
Cc1cc(-n2nc(Cc3cc(F)cc(C(F)(F)F)c3)nc2C)ccc1C(N)=O,cell-free assay,,competition with immobilised ligand,1 µM,remaining binding,95%
Cn1c2c(Cl)c(Cl)ccc2c2cc[nH]c(=O)c21,thermal stability,,DSF,10 µM,ΔTm,-0.2 °C
O=C(NC[C@@H]1[C@H]2CN(C(=O)OCc3cc(C(F)(F)F)cc(C(F)(F)F)c3)C[C@@H]12)c1ccc2[nH]nnc2c1,cell-free assay,,competition with immobilised ligand,1 µM,remaining binding,89%
CN1CC(Oc2cnc(C#N)cc2-c2ccn3nc(NC(=O)C4CC4)cc3c2)C1,enzyme activity,inhibitor,,1 µM,inhibition,21%
Cc1ccc(C(=O)Nc2ccc(CN3CCN(C)CC3)c(C(F)(F)F)c2)cc1C#Cc1cnc2cccnn12,enzyme activity,inhibitor,,23.5 nM,remaining activity,97%
O=C(O)[C@@H]1[C@@H](Cn2nnc3ccccc3c2=O)CC[C@H]1C(=O)c1ccc(OCCC2CCOCC2)cc1,cell-free assay,,competition with immobilised ligand,1 µM,remaining binding,100%
COc1cc2ncnc(Nc3ccc(F)c(Cl)c3)c2cc1OCCCN1CCOCC1,cell-free assay,,,0.5 µM,remaining signal,103%
CNC(=O)Nc1ccc2c(c1)CC[C@@]21OC(=O)N(CC(=O)N(Cc2ccc(F)cc2)[C@@H](C)C(F)(F)F)C1=O,cell-free assay,,competition with immobilised ligand,1 µM,remaining binding,84%
COc1cc2ncnc(Nc3ccc(Oc4ccccc4)cc3C)c2cc1OC,enzyme activity,inhibitor,,1 µM,inhibition,4%
Cc1ccc(Nc2nccc(N(C)c3ccc4c(C)n(C)nc4c3)n2)cc1S(N)(=O)=O,enzyme activity,inhibitor,,10 µM,inhibition,18%
Cn1c2c(c3ccc(Cl)c(Cl)c31)C(C#N)C1(CCCCC1)NC2=O (racemic),thermal stability,,DSF,10 µM,ΔTm,-0.2 °C
O=S(=O)(NC1CCC(c2cc(F)ccc2F)(S(=O)(=O)c2ccc(Cl)cc2)CC1)C(F)(F)F (centres unmarked),cell-free assay,,competition with immobilised ligand,1 µM,remaining binding,83%
Cn1c2c(Cl)c(Cl)ccc2c2cn[nH]c(=O)c21,thermal stability,,DSF,10 µM,ΔTm,-0.1 °C
Cc1cnc(NC2CCOCC2)nc1-n1cnc(C(=O)NC(CN)c2cc(F)cc(Cl)c2)c1 (centres unmarked),enzyme activity,inhibitor,radiometric,1 µM,remaining activity,33%
O=C(O)c1cc(-c2ccc(C3CCNCC3)cc2)c2ccc(-c3ccc(C(F)(F)F)cc3)cc2c1,cell-free assay,,competition with immobilised ligand,1 µM,remaining binding,100%
N#CC1c2c([nH]c3c(Cl)c(Cl)ccc23)C(=O)NC12CCCCC2 (racemic),thermal stability,,DSF,10 µM,ΔTm,0.2 °C
